From ChEMBL document CHEMBL4270630

Assays:
[1] = system: Influenza A virus; assay: Antiviral activity against Influenza A virus A/PR/8/34(H1N1) infected in MDCK cells after 3 days by MTS assay; format: functional, organism-based, A/Puerto Rico/8/1934(H1N1)
Outline: (§1)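 Semi-confluent MDCK cells were infected at an MOI of 0.0004 PFU/cell in Ultra-MDCK infection medium with 2 μg/mL TPCK-trypsin, together with compounds. After 3 days at 35 °C, CPE was scored by microscopy and confirmed by MTS formazan viability. EC50 is the concentration giving 50% inhibition of virus-induced CPE. Values are means of two to five independent tests.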

[2] = system: Influenza B virus; assay: Antiviral activity against Influenza B virus B/HK/05/72 infected in MDCK cells after 3 days by MTS assay; format: functional, organism-based; details: B/Hong Kong/05/1972, MDCK, 72 h; outline: as §1
[3] = system: MDCK; assay: Cytotoxicity against MDCK cells assessed as reduction in cell viability after 3 days by MTS assay; format: cell-based, Canis lupus familiaris; details: dog, mdck, 72 h
[4] = system: Influenza A virus; assay: Antiviral activity against Influenza A virus A/Virginia/ATCC3/2009(H1N1pdm) infected in MDCK cells after 3 days by MTS assay; format: functional, organism-based, Influenza A virus (A/Virginia/03/2009(H1N1)); details: 72 h; outline: as §1
[5] = system: Influenza A virus; assay: Antiviral activity against Influenza A virus A/PR/8/34(H1N1) infected in MDCK cells assessed as reduction in virus-induced cytopathic effect after 3 days by microscopic method; format: functional, organism-based, A/Puerto Rico/8/1934(H1N1); outline: as §1
[6] = system: H3N2 subtype; assay: Antiviral activity against Influenza A virus A/HK/7/87(H3N2) infected in MDCK cells after 3 days by MTS assay; format: functional, organism-based; details: A/Hong Kong/7/1987(H3N2), 72 h; outline: as §1
[7] = Cytotoxicity against MDCK cells assessed as alteration in cell morphology after 3 days by microscopic method; format: cell-based, Canis lupus familiaris; details: dog
Outline: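 Mock-infected MDCK cells were treated with compounds in parallel with the antiviral assay, 3 days at 35 °C. MCC is the concentration causing minimal change in cell morphology by microscopy. CC50 is the 50% cytotoxic concentration by MTS formazan viability assay.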

[8] = system: H3N2 subtype; assay: Antiviral activity against Influenza A virus A/HK/7/87(H3N2) infected in MDCK cells assessed as reduction in virus-induced cytopathic effect after 3 days by microscopic method; format: functional, organism-based; details: A/Hong Kong/7/1987(H3N2), 72 h; outline: as §1
[9] = system: Influenza A virus; assay: Antiviral activity against Influenza A virus A/Virginia/ATCC3/2009(H1N1pdm) infected in MDCK cells assessed as reduction in virus-induced cytopathic effect after 3 days by microscopic method; format: functional, organism-based, Influenza A virus (A/Virginia/03/2009(H1N1)); details: 72 h; outline: as §1
[10] = system: Influenza B virus; assay: Antiviral activity against Influenza B virus B/HK/05/72 infected in MDCK cells assessed as reduction in virus-induced cytopathic effect after 3 days by microscopic method; format: functional, organism-based; details: B/Hong Kong/05/1972, MDCK, 72 h; outline: as §1
[11] = system: Influenza B virus; assay: Antiviral activity against Influenza B virus B/Ned/537/05 infected in MDCK cells assessed as reduction in virus-induced cytopathic effect after 3 days by microscopic method; format: functional, organism-based; details: B/Ned/537/05, MDCK, 72 h
Outline: (§2)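 Semi-confluent MDCK cells were infected at an MOI of 0.0004 PFU/cell in Ultra-MDCK infection medium with 2 μg/mL TPCK-trypsin, together with compounds. After 3 days at 35 °C, CPE was scored by microscopy and confirmed by MTS formazan viability. Values are means of two to five independent tests.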

[12] = system: Influenza B virus; assay: Antiviral activity against Influenza B virus B/Ned/537/05 infected in MDCK cells after 3 days by MTS assay; format: functional, organism-based; details: B/Ned/537/05, MDCK, 72 h; outline: as §2
[13] = Influenza A virus, A/Puerto Rico/8/1934(H1N1), MDCK, 72 h

CCCCCCCCSC1=C(SCCCCCCCC)C(=O)N([C@H]2C(=O)N[C@@H]3Cc4ccc(c(Cl)c4)Oc4cc5cc(c4O)Oc4ccc(cc4Cl)[C@@H](O[C@@H]4O[C@H](CO)[C@@H](O)[C@H](O)[C@H]4NC(C)=O)[C@H]4NC(=O)[C@H](NC(O)[C@@H]5NC(=O)[C@@H](NC3=O)c3cc(O)cc(c3)Oc3cc2ccc3O)c2ccc(O)c(c2)-c2c(O)cc(O)cc2[C@H](C(=O)O)NC4=O)C1=O (stereo not given in full)
EC50 [1, 13]: > 100 µM | EC50 [2]: > 100 µM | CC50 [3]: 11 µM | EC50 [4]: 1.9 µM | EC50 [5, 13]: > 100 µM | EC50 [6]: > 100 µM | MCC at 72 h [7]: 20 µM | EC50 [8]: > 100 µM | EC50 [9]: 2.1 µM | EC50 [10]: > 100 µM

CCCSC1=C(SCCC)C(=O)N(Cc2cn(C3C(=O)N[C@@H]4Cc5ccc(c(Cl)c5)Oc5cc6cc(c5O)Oc5ccc(cc5Cl)[C@@H](O[C@@H]5O[C@H](CO)[C@@H](O)[C@H](O)[C@H]5NC(C)=O)[C@H]5NC(=O)[C@H](NC(O)[C@@H]6NC(=O)[C@@H](NC4=O)c4cc(O)cc(c4)Oc4cc3ccc4O)c3ccc(O)c(c3)-c3c(O)cc(O)cc3[C@H](C(=O)O)NC5=O)nn2)C1=O (stereo not given in full)
EC50 [1, 13]: > 100 µM | EC50 [2]: > 100 µM | CC50 [3]: 22 µM | EC50 [4]: > 100 µM | EC50 [5, 13]: > 100 µM | EC50 [6]: > 100 µM | MCC at 72 h [7]: 20 µM | EC50 [8]: > 100 µM | EC50 [9]: > 100 µM | EC50 [10]: > 100 µM

CCCSC1=C(SCCC)C(=O)N(CCOCCOCCOCCOCc2cn(C3C(=O)N[C@@H]4Cc5ccc(c(Cl)c5)Oc5cc6cc(c5O)Oc5ccc(cc5Cl)[C@@H](O[C@@H]5O[C@H](CO)[C@@H](O)[C@H](O)[C@H]5NC(C)=O)[C@H]5NC(=O)[C@H](NC(O)[C@@H]6NC(=O)[C@@H](NC4=O)c4cc(O)cc(c4)Oc4cc3ccc4O)c3ccc(O)c(c3)-c3c(O)cc(O)cc3[C@H](C(=O)O)NC5=O)nn2)C1=O (stereo not given in full)
EC50 [1, 13]: > 100 µM | EC50 [2]: > 100 µM | CC50 [3]: 38 µM | EC50 [4]: 7.8 µM | EC50 [5, 13]: > 100 µM | EC50 [6]: ≤ 7.8 µM | MCC at 72 h [7]: 20 µM | EC50 [8]: 6.2 µM | EC50 [9]: > 100 µM | EC50 [10]: > 100 µM

NC(=O)c1ncn([C@@H]2O[C@H](CO)[C@@H](O)[C@H]2O)n1 [RIBAVIRIN]
EC50 ([1]; mdck): 9.1 µM | EC50 ([5]; mdck): 8.4 µM | EC50 [6]: 5.9 µM | MCC at 72 h [7]: > 100 µM | EC50 [8]: 13 µM

CCCCCCCCCCCCSC1=C(SCCC)C(=O)N([C@H]2C(=O)N[C@@H]3Cc4ccc(c(Cl)c4)Oc4cc5cc(c4O)Oc4ccc(cc4Cl)[C@@H](O[C@@H]4O[C@H](CO)[C@@H](O)[C@H](O)[C@H]4NC(C)=O)[C@H]4NC(=O)[C@H](NC(O)[C@@H]5NC(=O)[C@@H](NC3=O)c3cc(O)cc(c3)Oc3cc2ccc3O)c2ccc(O)c(c2)-c2c(O)cc(O)cc2[C@H](C(=O)O)NC4=O)C1=O (stereo not given in full)
EC50 [11]: 8.9 µM | EC50 [1, 13]: 10 µM | EC50 [12]: 7.3 µM | CC50 [3]: 29 µM | EC50 [4]: 8.2 µM | EC50 [5, 13]: > 100 µM | EC50 [6]: 6.8 µM | MCC at 72 h [7]: ≥ 20 µM | EC50 [8]: 7.3 µM | EC50 [9]: 5.1 µM

CC(=O)N[C@H]1[C@H]([C@H](O)[C@H](O)CO)OC(C(=O)O)=C[C@@H]1N=C(N)N [ZANAMIVIR]
EC50 [11]: 0.0079 µM | EC50 [1, 13]: 0.19 µM | EC50 [12]: 0.0062 µM | CC50 [3]: > 100 µM | EC50 [4]: 30 µM | EC50 [5, 13]: 0.041 µM | EC50 [6]: 3.2 µM | MCC at 72 h [7]: > 100 µM | EC50 [8]: 20 µM | EC50 [9]: 1.9 µM

CC(=O)N[C@H]1[C@H](O[C@@H]2c3ccc(c(Cl)c3)Oc3cc4cc(c3O)Oc3ccc(cc3Cl)C[C@H]3NC(=O)C(n5cc(COCCOCCOCCOCCN6C(=O)C(SCCOCCOCCOCCO)=C(SCCOCCOCCOCCO)C6=O)nn5)c5ccc(O)c(c5)Oc5cc(O)cc(c5)[C@H](NC3=O)C(=O)N[C@H]4C(O)N[C@H]3C(=O)N[C@H]2C(=O)N[C@@H](C(=O)O)c2cc(O)cc(O)c2-c2cc3ccc2O)O[C@H](CO)[C@@H](O)[C@@H]1O (stereo not given in full)
EC50 [11]: > 100 µM | EC50 [1, 13]: > 100 µM | EC50 [12]: 42 µM | CC50 [3]: ≥ 32 µM | EC50 [4]: > 100 µM | EC50 [5, 13]: > 100 µM | EC50 [6]: 23 µM | MCC at 72 h [7]: > 100 µM | EC50 [8]: > 100 µM | EC50 [9]: > 100 µM
